hERG protect = hERG rescue from dofetilide block, primary screen, cell-based, CHO-hERG, FluxOR thallium flux, dofetilide IC70; dofetilide IC70 present; activation (rescue from dofetilide block), less the hit threshold, % at 10 µM; 310,000 compounds, 0.51% hits;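 active = activation above the mean of controls blocked by dofetilide plus 5 SD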;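 also: thallium influx through hERG after potassium depolarization seen as dye fluorescence rise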
KCNK3 block = human KCNK3 channel inhibitors, primary screen, CHO cells, FluxOR thallium flux, B-score; Potassium channel subfamily K member 3 (Homo sapiens), O14649; FluxOR fluorescence; stronger effect = lower value; B-score at 10 µM; 340,000 compounds, 0.84% hits;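 active = B-score under library mean minus 4 SD, starting fluorescence ratio at most library mean plus 5 SD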;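 also: more negative B-score means stronger inhibition of thallium flux through KCNK3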
KCNQ1 block = inhibitors of human KCNQ1 channel, primary screen, cell-based, thallium flux, high-throughput; Potassium voltage-gated channel subfamily KQT member 1 (Homo sapiens), P51787; CHO-K1 KCNQ1, FluxOR thallium flux fluorescence; stronger effect = higher value; B-score at 10 µM; 310,000 compounds, 1.3% hits; AID 2642, 2010;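 active = compounds whose thallium flux B-score, printed positive for inhibition, exceeds three library SD while starting fluorescence stays within three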;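 also: channel opened by potassium depolarization with thallium stimulus after 20 min compound exposure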
Target sequence (P51787 whole entry, looked up): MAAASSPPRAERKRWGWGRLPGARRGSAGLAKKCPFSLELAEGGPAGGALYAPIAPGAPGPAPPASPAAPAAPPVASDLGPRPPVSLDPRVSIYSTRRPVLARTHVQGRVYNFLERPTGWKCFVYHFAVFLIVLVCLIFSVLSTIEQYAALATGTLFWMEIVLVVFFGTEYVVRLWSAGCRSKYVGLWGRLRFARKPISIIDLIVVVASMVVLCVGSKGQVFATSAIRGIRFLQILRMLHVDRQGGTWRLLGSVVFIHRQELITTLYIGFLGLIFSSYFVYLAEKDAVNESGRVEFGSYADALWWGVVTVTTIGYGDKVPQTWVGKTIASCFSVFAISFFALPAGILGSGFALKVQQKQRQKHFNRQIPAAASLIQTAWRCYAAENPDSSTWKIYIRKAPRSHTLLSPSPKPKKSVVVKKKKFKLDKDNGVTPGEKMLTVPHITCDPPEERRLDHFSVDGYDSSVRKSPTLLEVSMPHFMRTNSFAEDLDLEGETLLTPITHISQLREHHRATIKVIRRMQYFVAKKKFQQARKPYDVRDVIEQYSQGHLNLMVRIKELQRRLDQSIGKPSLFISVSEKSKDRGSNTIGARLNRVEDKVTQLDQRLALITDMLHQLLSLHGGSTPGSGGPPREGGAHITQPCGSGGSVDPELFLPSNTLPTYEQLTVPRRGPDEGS
KCNQ1 pot = potentiators or activators of KCNQ1 channel, primary screen, cell-based, thallium flux, high-throughput | Potassium voltage-gated channel subfamily KQT member 1 (Homo sapiens), P51787 | CHO-K1 KCNQ1, thallium flux FluxOR fluorescence; stronger effect = higher value | B-score at 10 µM | 310,000 compounds, 0.35% hits;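 active = fluorescence ratio B-score, a plate-corrected score, at least three library SD, with initial intensity B-score within 5 SD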
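assay system = KCNQ1-transfected CHO-K1 cells | medium = assay buffer with matched DMSO | probe or stimulus = depolarizing K+/Tl+ stimulus, K2SO4 and Tl2SO4 each 12.5 mM in 5x stock | dosing = single dose | incubation = dye 90 min, compound 20 min, room temperature | detection = kinetic FluxOR fluorescence, 10 s baseline plus 110 s post-stimulus | evaluation = ratio B score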
KCNK9 inh = KCNK9 potassium channel inhibitors, primary screen, HEK293 cells, thallium flux. FluxOR thallium flux fluorescence; stronger effect = lower value. Potassium channel subfamily K member 9 (Homo sapiens), Q9NPC2. 310,000 compounds, 1.2% hits. B-score at 10 µM;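 active = ratio B-score over 3 SD below the library mean, with starting fluorescence within 5 SD of its mean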;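 also: negative B-score means less thallium flux so channel inhibition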
Numbers stand for hits; i = inactive; nt = not tested or not shown. Shown are actives, neighbours in structure and some others; about 3.1% of the full set was active somewhere.

SMILES	hERG protect	KCNK3 block	KCNQ1 block	KCNQ1 pot	KCNK9 inh
Cc1nn(C)c(C(=O)NC(=S)Nc2ccc([N+](=O)[O-])cc2)c1Cl	43.1	i	i	34	i
COc1cc(C(C)=O)ccc1OCC(=O)Nc1ccccc1N1CCCC1	i	i	i	i	i
Brc1ccccc1OCCCCn1cnc2ccccc21	i	i	8	i	i
O=C(NC1CCCCC1)N1CCCc2ccccc21	i	i	i	i	i
Cc1cc(C=C2C(=O)c3ccccc3C2=O)c(C)n1-c1ccc(Cl)cc1	i	i	i	i	-7
CCOC(=O)Cn1nc(-c2ccccc2)c2ccccc2c1=O	i	i	i	i	i
CCN(CC(=O)NCc1ccc(Cl)cc1)CC(=O)NC1(C#N)CCCC1	i	i	i	i	i
COc1ccc(OC)c(Nc2nc(-c3sc(NC(=O)c4ccccc4)nc3C)cs2)c1	i	nt	i	i	-8.16
CCOC(=O)c1sc(NC(=S)NC(=O)c2ccccc2)nc1C	24	i	i	23	i
COc1ccc(-c2csc(N(CCCN(C)C)C(=O)c3ccccc3Cl)n2)cc1	i	i	i	11	i
Cc1ccc(-c2noc(N=O)c2NO)cc1	i	i	i	i	-7.05
O=C(CCC(=O)c1ccc(Cl)cc1)OCC(=O)c1ccccc1	8.9	i	i	i	i
Cn1c(COc2cccc3ccccc23)nnc1SCC(=O)OC1CCCCC1	i	i	i	i	i
COc1ccccc1C(=O)Nc1ccnn1C1CCN(Cc2ccccc2OCCO)CC1	i	i	i	i	i
Cc1ccc(C(c2sc3nc(C)nn3c2O)N2CCN(C(=O)c3ccco3)CC2)cc1 (stereo not given)	i	i	i	i	i
O=c1nc(SCc2c(F)cccc2Cl)nc(-c2ccccc2)[nH]1	i	nt	i	i	i
O=C(O)CC1(CC(=O)NCc2csc(-c3cccs3)n2)CCCCC1	i	i	i	i	i
Cc1nn(C(=O)CNC(=O)c2ccccc2)c(C)c1C	8.0	i	i	i	i
O=C(/C=C/c1cccc([N+](=O)[O-])c1)NCCSCc1cccc(Cl)c1	i	i	i	i	-7.7
O=c1[nH]c(=S)[nH]cc1Oc1ccccc1	nt	i	nt	nt	nt
COc1ccc(Cl)cc1NC(=S)NCCSc1ccc(C)cc1	i	i	i	i	-8.1
CCN1CCN(CCCNC(=O)c2ccc(/C=C3/Oc4ccccc4N(Cc4cccc(C)c4)C3=O)cc2)CC1	i	i	7	i	i
CC(=O)c1ccc(OCCCCOc2ccc(C(C)=O)cc2)cc1	i	i	i	i	i
CC1CCC2(CC1)NC(=O)N(CC(=O)N1c3ccccc3CC1C)C2=O (stereo not given)	nt	i	nt	nt	nt
CCOc1ccc(C(=O)N2CCN(S(=O)(=O)c3cccs3)CC2)c(OCC)c1	i	i	i	i	i
SMILES	hERG protect	KCNK3 block	KCNQ1 block	KCNQ1 pot	KCNK9 inh
CS(=O)(=O)C1=NSC2=NC(=O)/C(=C\c3cccn3-c3ccc(Cl)cc3)C(=N)N21	i	i	7	i	i
CCOc1ccc(-n2c(-c3ccc(Br)cc3)c[n+]3c2CCCCC3)cc1	i	i	8	i	i
CCC(=O)N(CC)c1nc(-c2ccc(OC)cc2)cs1	9.0	i	i	i	i
O=C(NCc1ccncc1)c1cc(C(=O)C2CCCCC2)c[nH]1	6.2	i	i	i	i
Cc1ccc(C(C)NC(=O)c2ccncc2)cc1C (stereo not given)	i	i	i	i	i
CCc1ccc(N2CC(C(=O)N/N=C/c3ccccc3OC)CC2=O)cc1 (stereo not given)	i	i	i	i	i
N#Cc1c(NC(=O)/C=C/C(=O)O)sc2c1CCN(Cc1ccccc1)C2	i	i	6	i	i
COc1ccc(-c2nn(-c3ccccc3)cc2C(=O)N2CCN(S(=O)(=O)c3cccc(F)c3)CC2)cc1	i	i	i	i	i
COc1ccc(/C=C\C(=O)O[C@@H]2C(O)C(O[C@@H]3OC(C)[C@H](O[C@@H]4OCC(O[C@H]5O[C@H](CO)[C@@H](O)C(O)C5O)C(O)C4O)C(O)C3O)[C@H](OC(=O)[C@]34CCC(C)(C)C[C@@H]3C3=CCC5[C@@]6(C)CC(O)C(O[C@@H]7OC(CO)C(O)[C@H](O)[C@H]7O)[C@@](C)(C(=O)O)C6CC[C@@]5(C)[C@]3(CO)CC4)O[C@H]2C)cc1 (stereo not given in full)	nt	i	nt	nt	nt
COC(=O)c1c(Cc2ccccc2Cl)c[nH]c1C	i	i	i	i	i
O=c1nc(/C=C/c2ccc(-c3ccc(F)cc3)o2)cc(C(F)(F)F)[nH]1	i	nt	11	i	i
COC(=O)c1cn(NC(=O)CCC2CCCC2)c(=O)c2ccccc12	5.8	i	i	i	i
O=C(c1cc2cc([N+](=O)[O-])ccc2s1)N1CCOCC1	i	i	i	i	i
CC(C)(C)NNC(=S)Nc1ccc(S(=O)(=O)N2CCOCC2)cc1	i	i	i	i	i
COc1cccc([C@@H]2Oc3ccc(OC)cc3C(=O)[C@H]2OC(=O)NCc2ccc3c(c2)OCO3)c1	4.6	nt	i	i	i
O=C(NC1CCN(Cc2ccccc2)CC1)c1cccc(S(=O)(=O)Nc2cc(C(F)(F)F)ccc2Cl)c1	i	i	i	i	i
Cc1cc(/C=C(\C#N)c2nc3ccccc3[nH]2)c(C)n1C	i	i	i	i	i
Cc1ccc2c(c1)N(S(=O)(=O)c1ccc(F)cc1)C(C(C)(C)C)CO2 (stereo not given)	i	i	7	i	i
CNC(=O)c1c(NC(=O)c2nc3ccccc3s2)sc2c1CCC2	i	i	8	i	-7.8
CN(C)CCCN(C(=O)c1ccc2c(c1)OCCO2)c1nc2cc3c(cc2s1)OCO3	i	i	i	i	i
O=C(CSc1nc2ccc([N+](=O)[O-])cc2[nH]1)NC1CCCCCC1	i	i	14	i	i
NNc1nc2c(F)cccc2s1	i	i	i	i	i
CN1CC=C2C(C#N)=C(N)C(C#N)(C#N)C(c3cccc(Cl)c3Cl)C2C1 (stereo not given)	i	i	6	i	i
CCN(CC)c1ccc(NC(=S)NC(=O)c2ccco2)cc1	52.9	i	i	35	i
COC(=O)c1c(NC(=O)c2nc3ccccc3s2)sc2c1CCN(C(C)=O)C2	nt	i	nt	nt	nt
CC(=O)c1c(N2CCN(Cc3ccccc3)CC2)nc(=S)n(Cc2ccccc2)c1C	i	i	i	i	i
COC(=O)CSc1nc2ccccn2c(=O)c1C=O	i	i	i	i	i
CSc1nc(Oc2ccc3ccccc3c2)c2ccccc2n1	i	i	i	i	-7.2
Cc1cccc(Nc2nc(NCc3ccco3)nc(N)c2[N+](=O)[O-])c1	i	i	i	i	i
